≈ marks a conversion by molar mass, not a printed value.
Assays:
[1] = Solubility in combination assay; settings: combination assay medium
tet^R E. coli [2] = experiment: Combination; format: cell-based, Escherichia coli; settings: for Fold enhancement: tetracycline, amphiphile 20 μM, Tet^R E. coli
HEK-293 cells = experiment: Mammalian cell cytotoxicity; format: cell-based, human; settings: 1/2 MIC (4: 1 μM; colistin 0.125 μM); 24 hours; XTT
tet^R E. coli [3] = experiment: Membrane permeability using propidium iodide and FDA; format: cell-based, Escherichia coli
How it was run: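 tetR E. coli grown overnight with 100 μg mL−1 ampicillin (37 °C, 200 RPM) and knocked back to OD600 0.550. Treated 30 min at half-MIC; Triton X-100 and DMSO controls; DMSO 0.5%. Washed (3000 × g, 5 min) into PBS, then stained with propidium iodide (30 μM) and fluorescein diacetate (60 μM) for 30 min at 37 °C. Washed again and imaged by confocal microscopy.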

Cos-7 cells = experiment: Mammalian cell cytotoxicity; format: cell-based, simian; settings: 1/2 MIC; 24 hours; XTT
How it was run: (§1)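 HEK-293, HeLa and Cos-7 cells kept in DMEM with 10% FBS and 1% penicillin–streptomycin. Seeded at 3 × 10^4 cells per well and grown 24 h to 80–90% confluence. […] XTT assay: absorbance at 450 nm, 690 nm background. Percent survival versus untreated cells, three replicates, mean ± SD.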

tet^R E. coli [4] = experiment: Potassium transport; format: cell-based, Escherichia coli; settings: 30 μM
How it was run: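 tetR E. coli pelleted at 2000 × g, resuspended in PBS and adjusted to OD 1.300. Stirred suspension monitored with a K+-selective electrode. Multiple test compound concentrations; mV recorded every 30 s for 15 min. [K+] calculated from a calibration curve. Total potassium pool from cells heated at 100 °C for 30 min, set as 100%. Three trials, SD.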

P. aeruginosa (R:Mero) = experiment: MIC screening; format: cell-based; settings: Pseudomonas aeruginosa
How it was run: (§2)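 Broth microdilution. Overnight cultures knocked back to OD600 0.100 and grown at 37 °C to OD600 0.500. Final inoculum 4 × 10^5 CFU mL−1 in cation-adjusted MHII; S. pneumoniae in CA-MHB with 5% LHB; tetR E. coli in LB with 100 μg mL−1 ampicillin. Final DMSO 0.5% v/v. Incubated 18–20 h at 37 °C, then OD600 read. MIC is ≥90% inhibition versus untreated cells. Triplicate wells, repeated on two further plates.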

E. coli (WT) = experiment: MIC screening; format: cell-based; settings: Escherichia coli
How it was run: as §2

E. aerogenes (R:Cep) = experiment: MIC screening; format: cell-based, Enterobacter aerogenes; settings: Klebsiella aerogenes
How it was run: as §2

E. coli (Tol-) = experiment: MIC screening; format: cell-based; settings: Escherichia coli
How it was run: as §2

tet^R E. coli [5] = experiment: Resistance development by sequential culturing; format: cell-based, Escherichia coli; settings: 15 days
How it was run: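 Serial passage of tetR E. coli in LB over 15 days, with minocycline as comparator. […] Each day, cells from the second-highest concentration that allowed growth were diluted 1:100 into fresh media at 0.25–4× MIC. Cultures growing above the MIC were passaged on antibiotic-free LB agar and the MIC was redetermined. Mean of three trials.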

tet^R E. coli [6] = experiment: MIC against efflux pump expressing tet^R E. coli; format: cell-based; settings: Escherichia coli
How it was run: as §2

human hepatocytes = experiment: Human hepatocyte cell viability; format: cell-based; settings: 72 h, read-out: EC50 against human hepatocytes
How it was run: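 Human hepatocytes treated with 1–100 μM test compound, or CCCP as control, for 72 h. Survival then determined.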

NorA efflux pump = target: T1, NorA efflux pump (Staphylococcus aureus, UniProt P0A0J7); experiment: Efflux pump inhibition; format: cell-based; settings: read-out: inhibition of NorA activity, lower than for 3 or 4
T1 sequence (P0A0J7 1-388): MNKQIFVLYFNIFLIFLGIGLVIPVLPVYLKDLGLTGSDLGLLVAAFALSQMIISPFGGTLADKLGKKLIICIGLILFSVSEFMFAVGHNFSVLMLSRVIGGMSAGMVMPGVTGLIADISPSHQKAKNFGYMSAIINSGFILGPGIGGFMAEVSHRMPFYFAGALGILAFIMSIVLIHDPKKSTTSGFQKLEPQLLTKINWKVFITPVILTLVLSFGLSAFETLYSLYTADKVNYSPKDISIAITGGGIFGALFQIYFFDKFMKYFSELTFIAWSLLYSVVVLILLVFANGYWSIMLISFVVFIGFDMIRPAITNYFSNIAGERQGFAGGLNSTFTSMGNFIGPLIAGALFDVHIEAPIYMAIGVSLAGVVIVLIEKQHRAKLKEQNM
How it was run: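 S. aureus 1199B knocked back to OD600 0.550, then loaded with ethidium bromide (10 μg mL−1) plus 100 μM CCCP in MHII at OD600 1.000 for 20 min at room temperature. Spun, held on ice, warmed 5 min, adjusted to OD600 0.800. Added to wells containing test compound, CCCP or reserpine. Fluorescence read at ex 530/em 600 nm every minute for 20 min. Three runs, SD.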

[7] = system: HEK-293, HeLa and Cos-7 cells; experiment: Mammalian cell cytotoxicity; format: cell-based; settings: 1/2 MIC; 24 hours; XTT
How it was run: as §1

S. aureus 1199B [8] = experiment: MIC against NorA expressing S. aureus 1199B; format: cell-based; settings: Staphylococcus aureus
How it was run: as §2

E. faecalis (control) = experiment: MIC screening; format: cell-based, Enterococcus faecalis
How it was run: as §2

E. faecalis (VanA) = experiment: MIC screening; format: cell-based, Enterococcus faecalis
How it was run: as §2

S. aureus (control) = experiment: MIC screening; format: cell-based; settings: Staphylococcus aureus
How it was run: as §2

MRSA (USA100) = experiment: MIC screening; format: cell-based; settings: Staphylococcus aureus
How it was run: as §2

S. pneumoniae (control) = experiment: MIC screening; format: cell-based; settings: Streptococcus pneumoniae
How it was run: as §2

MRSA (control) = experiment: MIC screening; format: cell-based; settings: Staphylococcus aureus
How it was run: as §2

MRSA = experiment: MIC against MRSA as stated in text; format: cell-based; settings: Staphylococcus aureus
How it was run: as §2

MRSA (USA 300) = experiment: MIC screening; format: cell-based; settings: Staphylococcus aureus, MRSA|USA300
How it was run: as §2

S. aureus 1199B [9] = experiment: Membrane permeability using propidium iodide; format: cell-based, Staphylococcus aureus; settings: 0.1% (1.6 mM)
[10] = amphiphile at 1/2 MIC, tet^R E. coli

CC(C)[C@@H]1NC(=O)[C@H](C)OC(=O)[C@@H](C(C)C)NC(=O)[C@@H](C(C)C)OC(=O)[C@H](C(C)C)NC(=O)[C@H](C)OC(=O)[C@@H](C(C)C)NC(=O)[C@@H](C(C)C)OC(=O)[C@H](C(C)C)NC(=O)[C@H](C)OC(=O)[C@@H](C(C)C)NC(=O)[C@@H](C(C)C)OC1=O [Valinomycin, valinomycin]
solubility [1]: insoluble at >20 μM | Fold enhancement (tet^R E. coli [2]): 2 fold

colistin
survival of HEK-293 (HEK-293 cells): about 60% | concentration that increases membrane permeability (propidium iodide) (tet^R E. coli [3]): ≥ 2000 nM | survival of Cos-7 (Cos-7 cells): non-cytotoxic

gramicidin-D
solubility [1]: insoluble at >20 μM | Fold enhancement (tet^R E. coli [2]): 1 fold | K+ release, percent of total potassium pool (tet^R E. coli [4]): 50–60%

C[C@@H](O)[C@H]1C(=O)N2C(C(=O)O)=C(S[C@@H]3CN[C@H](C(=O)N(C)C)C3)[C@H](C)[C@H]12 [Meropenem, meropenem]
MIC (P. aeruginosa (R:Mero)): > 166 µM | MIC (E. coli (WT)): < 0.33 µM | MIC (E. aerogenes (R:Cep)): < 0.33 µM | MIC (E. coli (Tol-)): < 0.33 µM

CN(C)c1ccc(O)c2c1C[C@H]1C[C@H]3[C@H](N(C)C)C(O)=C(C(N)=O)C(=O)[C@@]3(O)C(O)=C1C2=O [minocycline]
resistance development, increase in MIC (tet^R E. coli [5]): 40 fold

CN(C)[C@@H]1C(O)=C(C(N)=O)C(=O)[C@@]2(O)C(O)=C3C(=O)c4c(O)cccc4[C@@](C)(O)[C@H]3C[C@@H]12 [Tetracycline, tetracycline]
MIC (tet^R E. coli [6]): 900 ± 50 µM (≈ 400 µg/mL)

N#CC(C#N)=NNc1cccc(Cl)c1 [CCCP, carbonyl cyanide 3-chlorophenylhydrazone]
EC50 (human hepatocytes): 5 µM | FIC index with tetracycline (tet^R E. coli [2]; [10]): 0.75 | increase (recovery) in activity of tetracycline (tet^R E. coli [2]; [10]): 4 fold | inhibition at 4 µM (NorA efflux pump): ~30% | cytotoxicity [7]: cytotoxic

COC(=O)[C@H]1[C@H]2C[C@@H]3c4[nH]c5cc(OC)ccc5c4CCN3C[C@H]2C[C@@H](OC(=O)c2cc(OC)c(OC)c(OC)c2)[C@@H]1OC [Reserpine, reserpine]
inhibition at 4 µM (NorA efflux pump): ~30%

CCn1cc(C(=O)O)c(=O)c2cc(F)c(N3CCNCC3)cc21 [Norfloxacin, norfloxacin]
MIC (S. aureus 1199B [8]): 64 µM (≈ 20.4 µg/mL)

CCCCCCCCCC(=O)N[C@@H](Cc1c[nH]c2ccccc12)C(=O)N[C@H](CC(N)=O)C(=O)N[C@@H](CC(=O)O)C(=O)N[C@@H]1C(=O)NCC(=O)N[C@@H](CCCN)C(=O)N[C@@H](CC(=O)O)C(=O)N[C@H](C)C(=O)N[C@@H](CC(=O)O)C(=O)NCC(=O)N[C@H](CO)C(=O)N[C@@H]([C@H](C)CC(=O)O)C(=O)N[C@@H](CC(=O)c2ccccc2N)C(=O)O[C@@H]1C [Daptomycin, daptomycin]
MIC (E. faecalis (control)): 2.5 µM (≈ 4.05 µg/mL) | MIC (E. faecalis (VanA)): 2.5 µM (≈ 4.05 µg/mL)

CN[C@H](CC(C)C)C(=O)N[C@H]1C(=O)N[C@@H](CC(N)=O)C(=O)N[C@H]2C(=O)N[C@H]3C(=O)N[C@H](C(=O)N[C@H](C(=O)O)c4cc(O)cc(O)c4-c4cc3ccc4O)[C@H](O)c3ccc(c(Cl)c3)Oc3cc2cc(c3O[C@@H]2O[C@H](CO)[C@@H](O)[C@H](O)[C@H]2O[C@H]2C[C@](C)(N)[C@H](O)[C@H](C)O2)Oc2ccc(cc2Cl)[C@H]1O [Vancomycin, vancomycin]
MIC (S. aureus (control)): 0.5 µM (≈ 0.725 µg/mL) | MIC (MRSA (USA100)): 1 µM (≈ 1.45 µg/mL) | MIC (S. pneumoniae (control)): < 0.1 µM | MIC (MRSA (control)): 1 µM (≈ 1.45 µg/mL) | MIC (MRSA): 1 to 2 µM (≈ 1.45 to 2.9 µg/mL) | MIC (MRSA (USA 300)): 1 µM (≈ 1.45 µg/mL)

Triton X-100
Fold enhancement (tet^R E. coli [2]): 2 fold | membrane permeability (propidium iodide) (S. aureus 1199B [9]): increases membrane permeability | membrane permeability (propidium iodide) (tet^R E. coli [3]; 0.1% (1.6 mM)): increases membrane permeability
